We go through 14 compounds from ChEMBL document CHEMBL1122208, “Inhibitors of hepatic mixed-function oxidases. 4. Effects of benzimidazole and related compounds on aryl hydrocarbon hydroxylase activity from phenobarbitone and 3-methylcholanthrene induced rats” (J Med Chem, 1982).

Each structure is given as a SMILES string. pIC50, pKd: −log10 of the molar value. Counter-ions that a name gives are not always drawn.

Series [1] in a line: Partition coefficient (logP). It counts as physicochemical. Particulars: octanol/water.
For series [2], the target named is T1, Cytochrome P450 2B1 (Rattus norvegicus, UniProt P00176).
T1 sequence (P00176 whole entry): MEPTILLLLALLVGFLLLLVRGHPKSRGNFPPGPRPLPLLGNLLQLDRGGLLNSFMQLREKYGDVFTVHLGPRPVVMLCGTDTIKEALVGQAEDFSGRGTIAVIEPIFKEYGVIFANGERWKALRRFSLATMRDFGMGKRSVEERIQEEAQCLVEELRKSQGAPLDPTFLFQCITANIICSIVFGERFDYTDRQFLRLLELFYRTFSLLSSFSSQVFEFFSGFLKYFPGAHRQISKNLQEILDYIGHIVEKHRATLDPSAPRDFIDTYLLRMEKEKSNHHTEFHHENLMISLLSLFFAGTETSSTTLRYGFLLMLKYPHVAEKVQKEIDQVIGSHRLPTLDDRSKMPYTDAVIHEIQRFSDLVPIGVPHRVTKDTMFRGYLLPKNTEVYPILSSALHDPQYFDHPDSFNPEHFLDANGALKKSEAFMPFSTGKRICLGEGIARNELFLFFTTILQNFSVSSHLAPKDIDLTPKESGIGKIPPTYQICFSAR
Description: Inhibition of Aminopyrine N-demethylase in Phenobarbitone-treated rats. Conditions: read-out: I50. In a few lines: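 Hepatic microsomes from immature male Wistar rats dosed with PB 80 (mg/kg)/day ip for 3 days and starved 24 h. Prepared in 0.1 M potassium phosphate pH 7.4. Aminopyrine N-demethylation followed by formaldehyde formation. Results expressed as molar I50.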

The target in series [3] is T2, aryl hydrocarbon hydroxylase (cytochrome P450 1A1) (Rattus norvegicus, UniProt P00185).
T2 sequence (P00185 whole entry): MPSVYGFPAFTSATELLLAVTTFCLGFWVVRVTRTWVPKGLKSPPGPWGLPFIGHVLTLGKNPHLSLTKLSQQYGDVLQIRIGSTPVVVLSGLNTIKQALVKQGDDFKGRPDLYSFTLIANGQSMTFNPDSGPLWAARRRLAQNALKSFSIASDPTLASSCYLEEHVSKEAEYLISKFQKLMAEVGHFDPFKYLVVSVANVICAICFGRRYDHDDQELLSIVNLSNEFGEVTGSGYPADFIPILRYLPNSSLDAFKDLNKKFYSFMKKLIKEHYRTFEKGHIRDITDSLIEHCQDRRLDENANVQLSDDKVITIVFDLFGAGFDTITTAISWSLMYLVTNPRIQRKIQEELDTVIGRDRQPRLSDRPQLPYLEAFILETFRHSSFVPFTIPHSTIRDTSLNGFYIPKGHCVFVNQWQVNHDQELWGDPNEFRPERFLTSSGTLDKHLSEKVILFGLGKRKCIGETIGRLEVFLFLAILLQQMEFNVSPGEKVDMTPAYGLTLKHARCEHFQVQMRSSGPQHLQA
Description: Inhibition of Aryl hydrocarbon hydroxylase in phenobarbitone-treated rats. Particulars: read-out: I50. In a few lines:
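Microsomes from immature male Wistar rats (100-150 g) given PB 80 (mg/kg)/day ip for 3 days, starved 24 h. Incubation: BP 285 nmol, MgCl2 3.0 μmol, NADPH 0.50 μmol, protein 1.2 mg, 0.1 M K phosphate pH 7.4, 3.0 mL. Run 10 min at 37 °C. Phenol fluorescence read at ex 396/em 522 nm. I50 by linear regression over five to eight inhibitor concentrations, mean of duplicates.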

Series [4] deals with T2, aryl hydrocarbon hydroxylase (cytochrome P450 1A1). Description: Effect on Aryl hydrocarbon hydroxylase activity in 3-methylcolanthrene-induced rat liver microsomes at 5.0x10E-5M. The format is ADME, Microsome. Conditions: 3-methylcholanthrene-induced rat liver microsomes, read-out: Control. The method, boiled down: (§1)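 Liver microsomes from immature male Wistar rats (100-150 g) given one 3-MC dose (25 mg/kg in corn oil, ip) 3 days before sacrifice, starved 24 h. Incubation: BP 357 nmol, MgCl2 3.0 μmol, NADPH 0.50 μmol, protein 1.2 mg, 0.1 M K phosphate pH 7.4, 3.0 mL final volume. Run 6 min at 37 °C. Fluorescent phenols read at ex 396/em 522 nm. Activity given as % of solvent control, mean of three determinations, at roughly maximum solubility.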
Background: Liver microsomes are a subcellular fraction often used to study metabolism.

Series [5] shares this target. Kind of series: Effect on Aryl hydrocarbon hydroxylase activity in 3-methylcolanthrene-induced rat liver microsomes at 3.6x10E-4M. It counts as ADME, Microsome. Conditions: 3-methylcholanthrene-induced rat liver microsomes, read-out: Control. The method, boiled down: as §1
Series [6] has the same target. Description: Effect on Aryl hydrocarbon hydroxylase activity in 3-methylcolanthrene-induced rat liver microsomes at 1.7x10E-4M. It counts as ADME, Microsome. Conditions: 3-methylcholanthrene-induced rat liver microsomes, read-out: Control. In a few lines: as §1
Series [7] shares this target. Description: Effect on Aryl hydrocarbon hydroxylase activity in 3-methylcolanthrene-induced rat liver microsomes at 5.9x10E-4M. It counts as ADME, Microsome. Particulars: 3-methylcholanthrene-induced rat liver microsomes, read-out: Control. The method, boiled down:
as §1

Series [8] has as its target T3, cytochrome P450 (cytochrome P450 1A1) (Rattus norvegicus, UniProt P00185).
T3 sequence (P00185 whole entry): T2 sequence (P00185 whole entry)
Description: Interaction with cytochrome P450 in 3-methylcholanthrene-induced rat hepatic microsomes. It counts as ADME, Liver. Particulars: read-out: Ks. In a few lines:
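Hepatic microsomes from immature male Wistar rats given 3-MC (25 mg/kg in corn oil, ip, single dose) 3 days before sacrifice, starved 24 h. Optical difference spectra recorded at 1 mg/mL microsomal protein. Ks taken from abscissal intercept of double-reciprocal plot of ΔOD (peak-trough) vs concentration, five to eight concentrations, in duplicate.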

In series [9] the target is T1, Cytochrome P450 2B1. Kind of series: Interaction with cytochrome P450 in Phenobarbitone-induced rat hepatic microsomes. It counts as ADME, Liver. Particulars: read-out: Ks. The method, boiled down: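 Microsomes came from immature male Wistar rats dosed with phenobarbitone, 80 (mg/kg)/day ip for 3 days, and starved 24 h before sacrifice. Difference spectra recorded at 1 mg/mL microsomal protein. Ks obtained in duplicate from abscissal intercept of a double-reciprocal plot of ΔOD (peak-trough) against compound concentration, using five to eight concentrations.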

The target of series [10] is T1, Cytochrome P450 2B1. Description: Interaction (Ks) with cytochrome P450 in phenobarbitone-induced rat hepatic microsomes. The format is ADME, Liver. Conditions: read-out: Ks. The method, boiled down: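 Difference spectra recorded with microsomes from PB-treated rats (80 (mg/kg)/day ip, 3 days) at 1 mg/mL microsomal protein. Ks obtained in duplicate from double-reciprocal plots of ΔOD (peak-trough) versus five to eight ligand concentrations, using the abscissal intercept.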

Series [11] has as its target T3, cytochrome P450 (cytochrome P450 1A1). Kind of series: Interaction (Ks) with cytochrome P450 in 3-methylcholanthrene-induced rat hepatic microsomes. The format is ADME, Liver. Conditions: read-out: Ks. The method, boiled down:
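Optical difference spectra recorded with microsomes from 3-MC-treated rats (25 mg/kg in corn oil, ip, 3 days) at 1 mg/mL protein. Ks taken from the abscissal intercept of double-reciprocal plots of ΔOD (peak-trough) against five to eight compound concentrations, determined in duplicate.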

Series [12] has as its target T2, aryl hydrocarbon hydroxylase (cytochrome P450 1A1). Kind of series: Effect on Aryl hydrocarbon hydroxylase activity in 3-methylcolanthrene-induced rat liver microsomes at 5.2x10E-5M. Conditions: 3-methylcholanthrene-induced rat liver microsomes, read-out: Control. The format is ADME, Microsome. The method, boiled down:
as §1

For series [13] the target is unchanged. Kind of series: Effect on Aryl hydrocarbon hydroxylase activity in 3-methylcolanthrene-induced rat liver microsomes at 4.3x10E-4M. It counts as ADME, Microsome. Conditions: 3-methylcholanthrene-induced rat liver microsomes, read-out: Control. The method, boiled down:
(§2)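 Liver microsomes from immature male Wistar rats (100-150 g) given one 3-MC dose (25 mg/kg in corn oil, ip) 3 days before sacrifice, starved 24 h. Incubation: benzo[a]pyrene 357 nmol, MgCl2 3.0 μmol, NADPH 0.50 μmol, 1.2 mg protein, 0.1 M potassium phosphate pH 7.4 (3.0 mL), 6 min, 37 °C. Compound added from 0.07 N HCl or Me2SO-water stock at near-maximal solubility. Fluorescent phenols read ex 396/em 522 nm. Value is % of solvent control, mean of three determinations.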

For series [14] the target is unchanged. Kind of series: Effect on Aryl hydrocarbon hydroxylase activity in 3-methylcolanthrene-induced rat liver microsomes at 1.2x10E-3M. The format is ADME, Microsome. Particulars: 3-methylcholanthrene-induced rat liver microsomes, read-out: Control. In a few lines:
as §2

Series [15] shares this target. Description: Effect on Aryl hydrocarbon hydroxylase activity in 3-methylcolanthrene-induced rat liver microsomes at 8x10E-4M. It counts as ADME, Microsome. Particulars: 3-methylcholanthrene-induced rat liver microsomes, read-out: Control. In a few lines: as §2
Series [16] has the same target. Kind of series: Effect on Aryl hydrocarbon hydroxylase activity in 3-methylcolanthrene-induced rat liver microsomes at 2.3x10E-4M. The format is ADME, Microsome. Particulars: 3-methylcholanthrene-induced rat liver microsomes, read-out: Control. The method, boiled down: as §1

A word on the logP: it is a log measure of how a compound divides between an organic and an aqueous phase. Low values mean lower lipophilicity, high ones higher lipophilicity. In the case of `CCc1nc2ccccc2[nH]1`, the log partition coefficient (logP) in series [1] was determined as 2.35. The results for the pIC50 in series [2] and in series [3] were 3.17 and 3.20, respectively.
Take `CCCCCCCCCCCc1nc2ccccc2[nH]1`: the logP in series [1] came out at 6.85. The pIC50 is 4.82 in series [2] and 4.74 in [3]. Besides, the activity at 50 µM in [4] was 103%.
In series [1], `CCc1nc2cc(C)c(C)cc2[nH]1` showed a log partition coefficient (logP) of 3.35. In addition, the pIC50 is 3.74 in [2] and 3.96 in series [3].
In the case of `CCCCCc1nc2ccccc2[nH]1`, in series [1], the lipophilicity (logP) was determined as 3.85. For the same compound, the pIC50 in series [2] is 4.30; in [3], 4.09. For the same compound, the activity at 0.00036 M in [5] was 89%.
With `CCCCCCCc1nc2ccccc2[nH]1`, the logP in series [1] was 4.85. Moreover, the pIC50 in [2] was 4.59; in series [3], 4.62. Also, in series [6], the activity at 0.00017 M was 93%.
As for `CCCc1nc2ccccc2[nH]1`, in [1], the logP was determined as 2.85. The pIC50 in series [2] was 3.52; in [3] it was 3.32. In addition, the activity at 0.00059 M in [7] came to 99%.
Regarding `Cc1nc2ccccc2[nH]1`, the logP in series [1] is 1.85. Further, the pIC50 in [2] was 2.97; in [3], 3.17. Also, the pKd in series [8] was 3.29; in series [9] it was 3.36.
In the case of `c1ccc2cc3[nH]cnc3cc2c1`, the pIC50 in series [2] is 4.28; in series [3], 4.08. The pKd in series [10] was 4.82; in series [11], 4.09.
Take `Cc1ccc2[nH]cnc2c1`: the pKd in [11] was 3.68; in [9] it was 4.21.
With `CCCC(C(=O)OCCN(CC)CC)(c1ccccc1)c1ccccc1` [PROADIFEN HYDROCHLORIDE], the results for the pIC50 in series [2] and in series [3] were 5.09 and 4.66, respectively. The activity at 52 µM in series [12] amounted to 105%.
For `c1ccc(-c2c[nH]cn2)cc1`, the pIC50 is 5.13 in series [2] and 4.48 in [3]. Besides, the pKd is 5.77 in series [8] and 5.96 in [9]. In addition, the activity at 0.00043 M in series [13] is 83%.
`c1ccc2[nH]cnc2c1` [BENZIMIDAZOLE]: in series [1], the log partition coefficient (logP) is 1.35. Also, the pIC50 is 3.01 in series [2] and 2.96 in [3]. Moreover, the activity at 0.0012 M in series [14] came out at 101%. For the same compound, the results for the pKd in [8] and in series [9] were 2.49 and 3.96, respectively.
In series [1], `Cc1cc2nc[nH]c2cc1C` [DIMEDAZOL] registered a logP of 2.35. Moreover, the results for the pIC50 in series [2] and in series [3] were 3.74 and 4.01, respectively. Further, the activity at 0.0008 M in series [15] turned out to be 69%. Besides, the values for the pKd in series [8] and in series [9] were 3.49 and 4.21, respectively.
`Cc1nc2cc(C)c(C)cc2[nH]1` registered a logP in series [1] of 2.85. Besides, the pIC50 in series [2] was 3.43; in series [3] it was 3.77. The activity at 0.00023 M in series [16] was found to be 77%. Moreover, the pKd in series [8] was 4.55; in series [9], 4.00.
